Consider two compounds from ChEMBL document CHEMBL2429850, “In vitro and in vivo effects of (-)-epigallocatechin 3-O-gallate on Leishmania amazonensis” (J Nat Prod, 2013).

Structures are written as SMILES. pIC50: −log10 of the molar value. Calls of active or inactive are those of the source. No cut-off for these calls is given here.

Data set [1] in a line: Cytotoxicity against Swiss mouse peritoneal macrophages after 72 hrs by Alamar blue assay. The conditions noted are these: Peritoneal macrophage cell. The class given is cell-based. A digest of the protocol:
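Swiss mouse peritoneal macrophages (2 × 10^6 cells/mL) adhered 1 h at 37 °C, 5% CO2; nonadherent cells washed off. Exposed to compound (3 to 3000 μM) for 72 h, washed, then AlamarBlue (10% v/v) for 12 h at 37 °C. Absorbance read at 570 nm. IC50 by logarithmic regression. 0.1% Triton X-100 lysis as positive control; PBS vehicle control; three independent experiments.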
On the technique in general: The colour change of resazurin is a common sign of viable cells or microbes.

In data set [2] the test system is Leishmania amazonensis. Nature of the data set: Antileishmanial activity against intracellular amastigotes of Leishmania amazonensis MHOM/BR/75/LTB0016 infected in Swiss mouse peritoneal macrophages assessed as inhibition of infection index after 72 hrs by light microscopic analysis. The class given is functional, organism-based. The essentials:
(§1)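 Peritoneal macrophages from Swiss mice (6−8 weeks), plated in RPMI at 2 × 10^6 cells/mL, infected with L. amazonensis promastigotes (MOI 3.0) for 3 h at 37 °C, 5% CO2; free parasites washed off. Infected cells incubated with compound (3, 6, and 12 μM) or PBS vehicle for 72 h. Light microscopy, ≥200 cells per coverslip in duplicate. Infection index = % infected macrophages × amastigotes/total macrophages. IC50 by logarithmic regression. Three independent experiments; pentamidine (12 μM) reference.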

The subject of data set [3] is Leishmania amazonensis. Briefly: Antileishmanial activity against stationary-phase promastigotes of Leishmania amazonensis MHOM/BR/75/LTB0016 infected in BALB/c mouse assessed as reduction of parasite burden at 30 mg/kg, po administered 5 times per week. The class given is functional, organism-based. The arrangement: dose 30 mg/kg. A digest of the protocol:
(§2)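 BALB/c mice (five per group, specific pathogen-free) infected intradermally in the right ear with 2 × 106 L. amazonensis promastigotes. Compound diluted in PBS, given orally at 30 mg/kg/day once daily, five times a week, until day 52. Controls received oral sterile PBS. Meglumine antimoniate 30 mg/kg/day ip served as positive control. Lesions measured twice weekly by dial caliper. Parasite load from excised, weighed, minced ears by limiting dilution in Schneider's medium with 10% FCS; growth read after 7 days at 26 °C. n = 5 ears.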

Data set [4] concerns Mus musculus. Nature of the data set: Toxicity in stationary-phase promastigotes of Leishmania amazonensis MHOM/BR/75/LTB0016 infected BALB/c mouse assessed as serum alanine aminotransferase level at 30 mg/kg, po administered 5 times per week. The class given is organism-based. Further details: dose 30 mg/kg, route oral. The conditions noted are these: in vivo. The essentials: (§3)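 Infected BALB/c mice (2 × 10^6 promastigotes intradermally, ear) were dosed orally at 30 mg/kg/day in PBS, once daily, five times a week, to day 52. The PBS-treated group served as control. Serum was collected at euthanasia, and ALT, AST and creatinine were measured with colorimetric kits. n = 5.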

For data set [5], the system named is Leishmania amazonensis. Nature of the data set: Antileishmanial activity against stationary-phase promastigotes of Leishmania amazonensis MHOM/BR/75/LTB0016 infected in BALB/c mouse assessed as reduction of lesion size at 30 mg/kg, po administered 5 times per week. The class given is functional, organism-based. The arrangement: dose 30 mg/kg. A digest of the protocol: as §2

In data set [6] the test system is Mus musculus. Nature of the data set: Toxicity in stationary-phase promastigotes of Leishmania amazonensis MHOM/BR/75/LTB0016 infected BALB/c mouse assessed as serum aspartate aminotransferase level at 30 mg/kg, po administered 5 times per week. The arrangement: dose 30 mg/kg, route oral. The note with it: in vivo. The class given is organism-based. A digest of the protocol: as §3

Data set [7] relates to Mus musculus. Nature of the data set: Toxicity in stationary-phase promastigotes of Leishmania amazonensis MHOM/BR/75/LTB0016 infected BALB/c mouse assessed as serum creatinine level at 30 mg/kg, po administered 5 times per week. The class given is organism-based. The arrangement: dose 30 mg/kg, route oral. The conditions noted are these: in vivo. A digest of the protocol: as §3

A short description of data set [8]: Selectivity index, ratio of IC50 for Swiss mouse peritoneal macrophages to IC50 for intracellular amastigotes of Leishmania amazonensis MHOM/BR/75/LTB0016. A digest of the protocol: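 Ratio of the macrophage IC50 (AlamarBlue, 72 h) to the intracellular amastigote IC50 (infection index, 72 h).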
Data set [9] has as its system Leishmania amazonensis. Briefly: Antileishmanial activity against intracellular amastigotes of Leishmania amazonensis MHOM/BR/75/LTB0016 infected in Swiss mouse peritoneal macrophages assessed as growth inhibition at 12 uM after 72 hrs. The note with it: MHOM/BR/75/LTB0016, 72 h, read-out: GI. The class given is functional. The essentials:
as §1

Data set [10] can be described thus: Selectivity index, ratio of CC50 for Balb/c mouse peritoneal macrophages to IC50 for promastigotes of Leishmania amazonensis IFLA/BR/1967/PH-8. The class given is functional.

For the compound `O=C(O[C@@H]1Cc2c(O)cc(O)cc2O[C@@H]1c1cc(O)c(O)c(O)c1)c1cc(O)c(O)c(O)c1` [EPIGALOCATECHIN GALLATE], the pIC50 (usually the IC50 on a negative log10 scale, so that one unit is a factor of ten) in data set [1] was 3.36; with Leishmania amazonensis [2] (MHOM/BR/75/LTB0016, 72 h), 5.80. In the data set on Leishmania amazonensis [2], the inhibition result was “Dose-dependent effect”. Besides, the outcome with Leishmania amazonensis [3] and in the data set on Leishmania amazonensis [5] was Active. For the same compound, the Activity entry in the data set with Mus musculus [4], in the data set with Mus musculus [6] and in the data set with Mus musculus [7] was “Non-toxic” in each case. For the same compound, the “Ratio IC50” value in data set [8] was found to be 129.4. Besides, the inhibition of growth at 12 µM with Leishmania amazonensis [9] turned out to be 83.6%.
`CCCCCCCCCCCCCCCCOP(=O)([O-])OCC[N+](C)(C)C` [MILTEFOSINE]: the “Ratio CC50/IC50” value in data set [10] was determined as 28.9.
